In brackets after ≈: the same amount, converted by molar mass.
Key:
Pichia kudriavzevii [1] = test: Antimicrobial activity against Candida krusei TIMM 0269 by microdilution assay; format: functional
Procedure, shortened: (§1)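 CLSI broth microdilution, modified to incubate at 30 °C. MIC-0 is the lowest drug concentration giving an optically clear well. Table footnote: the endpoint was the lowest concentration producing a prominent reduction in turbidity. Drug range 0.004 to 128 µg/mL.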

Candida albicans [2] = test: Antimicrobial activity against Candida albicans ATCC 24433 by microdilution assay; format: functional; procedure, shortened: as §1
[3] = Octanol-phosphate buffered saline partition coefficient, log D of the compound at pH 6.8; format: physicochemical
Procedure, shortened: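 Shake partition between 1-octanol and phosphate-buffered saline at pH 6.8. Layers were separated by centrifugation at 3000 rpm for 10 min, and each layer was assayed by LC/MS on a C18 column with an ammonium acetate (pH 4.5)/acetic acid–acetonitrile gradient. Log D was computed from the partition coefficient.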

Candida tropicalis [4] = test: Antimicrobial activity against Candida tropicalis TIMM 0313 by microdilution assay; format: functional; procedure, shortened: as §1
Liver microsomes = test: Metabolic stability in human liver microsomes; format: ADME, Microsome
Procedure, shortened: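 Compound at 1 µM final with human liver microsomes (0.5 mg/mL protein) in sodium phosphate buffer pH 7.4, preincubated 20 min at 37 °C. NADPH started the reaction, and MeOH stopped it after 30 min. Samples were centrifuged at 4 °C, and parent loss was measured by LC/MS/MS.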

[5] = Solubility of the compound at pH 6.8; format: physicochemical; conditions: buffer
Procedure, shortened: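 Water solubility measured at pH 6.8.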

Saccharomyces cerevisiae [6] = test: Antimicrobial activity against Saccharomyces cerevisiae AY14 by microdilution assay; format: functional; procedure, shortened: as §1
Nakaseomyces glabratus [7] = test: Antimicrobial activity against Candida glabrata IFO 0622 by microdilution assay; format: functional; procedure, shortened: as §1
Nakaseomyces glabratus [8] = test: Antimicrobial activity against Candida glabrata ATCC 48435 using alamar blue stain by microdilution assay; format: functional
Procedure, shortened: (§2)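 Modified CLSI microdilution in RPMI 1640 with 0.165 M MOPS, plus alamar blue redox indicator. Inoculum was 1 × 10³ to 1 × 10⁴ cells/mL and incubation ran 18–72 h, both set per strain by growth speed, at 30 °C. OD570 was read and MIC-2 taken as the lowest concentration giving 50% absorbance reduction versus the drug-free control.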

Saccharomyces cerevisiae [9] = test: Antimicrobial activity against Saccharomyces cerevisiae AY14 using alamar blue stain by microdilution assay; format: functional; procedure, shortened: as §2
Candida albicans [10] = test: Antimicrobial activity against Candida albicans ATCC 24433 using alamar blue stain by microdilution assay; format: functional; procedure, shortened: as §2
Pichia kudriavzevii [11] = test: Antimicrobial activity against Candida krusei ATCC 44507 using alamar blue stain by microdilution assay; format: functional; procedure, shortened: as §2
Candida tropicalis [12] = test: Antimicrobial activity against Candida tropicalis IAM 4965 using alamar blue stain by microdilution assay; format: functional; procedure, shortened: as §2

## CCCCc1c(C)c(C#N)c2nc3ccccc3n2c1N1CC[C@H](N(C)C)C1
Pichia kudriavzevii [1]
  MIC: 0.5 µg/mL (≈ 1.33 µM)
Candida albicans [2]
  MIC: > 128 µg/mL
[3]
  logD: 3.2
Candida tropicalis [4]
  MIC: 0.5 µg/mL (≈ 1.33 µM)
Liver microsomes
  Stability: 57%
[5]
  solubility: 26 µg/mL (≈ 69.2 µM)
Saccharomyces cerevisiae [6]
  MIC: 0.25 µg/mL (≈ 0.666 µM)
Nakaseomyces glabratus [7]
  MIC: ≤ 0.125 µg/mL

## Cc1c(-c2ccccc2)c(N2CC[C@H](N(C)C)C2)n2nc(C(C)(C)C)nc2c1C#N
Nakaseomyces glabratus [8]
  MIC: 0.063 µg/mL (≈ 0.157 µM)
Saccharomyces cerevisiae [9]
  MIC: 0.063 µg/mL (≈ 0.157 µM)
Candida albicans [10]
  MIC: > 4 µg/mL
Pichia kudriavzevii [1]
  MIC: 16 µg/mL (≈ 39.7 µM)
Candida albicans [2]
  MIC: > 128 µg/mL
[3]
  logD: 3.1
Candida tropicalis [4]
  MIC: 2 µg/mL (≈ 4.97 µM)
Liver microsomes
  Stability: 9%
[5]
  solubility: 16 µg/mL (≈ 39.7 µM)
Saccharomyces cerevisiae [6]
  MIC: ≤ 0.125 µg/mL
Pichia kudriavzevii [11]
  MIC: > 4 µg/mL
Nakaseomyces glabratus [7]
  MIC: ≤ 0.125 µg/mL
Candida tropicalis [12]
  MIC: 0.25 µg/mL (≈ 0.621 µM)

## Cc1cn2c(N3CC[C@H](N(C)C)C3)c(-c3ccccc3)c(C)c(C#N)c2n1
Nakaseomyces glabratus [8]
  MIC: 0.5 µg/mL (≈ 1.39 µM)
Saccharomyces cerevisiae [9]
  MIC: 1 µg/mL (≈ 2.78 µM)
Candida albicans [10]
  MIC: > 4 µg/mL
[3]
  logD: 1.9
Liver microsomes
  Stability: 71%
[5]
  solubility: 356 µg/mL (≈ 990 µM)
Pichia kudriavzevii [11]
  MIC: > 4 µg/mL
Candida tropicalis [12]
  MIC: > 4 µg/mL

## CCc1nc2c(C#N)c(C)c(-c3ccccc3)c(N3CC[C@H](N(C)C)C3)n2n1
Nakaseomyces glabratus [8]
  MIC: 0.125 µg/mL (≈ 0.334 µM)
Saccharomyces cerevisiae [9]
  MIC: 0.063 µg/mL (≈ 0.168 µM)
Candida albicans [10]
  MIC: > 4 µg/mL
[3]
  logD: 2.1
Liver microsomes
  Stability: 54%
[5]
  solubility: 228 µg/mL (≈ 609 µM)
Pichia kudriavzevii [11]
  MIC: > 4 µg/mL
Candida tropicalis [12]
  MIC: 1 µg/mL (≈ 2.67 µM)

## Cc1c(-c2ccccc2)c(N2CC[C@H](N(C)C)C2)n2c(nc3ccccc32)c1C#N
Pichia kudriavzevii [1]
  MIC: ≤ 0.125 µg/mL
Candida albicans [2]
  MIC: > 128 µg/mL
[3]
  logD: 3.1
Candida tropicalis [4]
  MIC: 0.5 µg/mL (≈ 1.26 µM)
Liver microsomes
  Stability: 29%
[5]
  solubility: 5.3 µg/mL (≈ 13.4 µM)
Saccharomyces cerevisiae [6]
  MIC: ≤ 0.125 µg/mL
Nakaseomyces glabratus [7]
  MIC: ≤ 0.125 µg/mL

## Cc1c(-c2ccccc2)c(N2CC[C@H](N(C)C)C2)n2nc(C(C)(C)COCc3ccccc3)nc2c1C#N
Nakaseomyces glabratus [8]
  MIC: 0.125 µg/mL (≈ 0.246 µM)
Saccharomyces cerevisiae [9]
  MIC: 0.063 µg/mL (≈ 0.124 µM)
Candida albicans [10]
  MIC: > 4 µg/mL
[3]
  logD: 3.8
Liver microsomes
  Stability: 9%
[5]
  solubility: < 3 µg/mL
Pichia kudriavzevii [11]
  MIC: > 4 µg/mL
Candida tropicalis [12]
  MIC: 0.125 µg/mL (≈ 0.246 µM)

## Cc1c(-c2ccccc2)c(N2CC[C@H](N(C)C)C2)n2nc(C(C)(C)CO)nc2c1C#N
Nakaseomyces glabratus [8]
  MIC: 0.25 µg/mL (≈ 0.597 µM)
Saccharomyces cerevisiae [9]
  MIC: 0.125 µg/mL (≈ 0.299 µM)
Candida albicans [10]
  MIC: > 4 µg/mL
[3]
  logD: 1.8
Liver microsomes
  Stability: 64%
[5]
  solubility: 140 µg/mL (≈ 334 µM)
Pichia kudriavzevii [11]
  MIC: > 4 µg/mL
Candida tropicalis [12]
  MIC: 0.25 µg/mL (≈ 0.597 µM)

## CCCCc1c(C)c(C#N)c2nc(C(C)(C)C)nn2c1N1CC[C@H](N(C)C)C1
Pichia kudriavzevii [1]
  MIC: > 128 µg/mL
Candida albicans [2]
  MIC: > 128 µg/mL
[3]
  logD: 3.2
Candida tropicalis [4]
  MIC: > 128 µg/mL
Liver microsomes
  Stability: 11%
[5]
  solubility: 146 µg/mL (≈ 382 µM)
Saccharomyces cerevisiae [6]
  MIC: 64 µg/mL (≈ 167 µM)
Nakaseomyces glabratus [7]
  MIC: 32 µg/mL (≈ 83.6 µM)

## Cc1c(-c2ccccc2)c(N2CC[C@H](N(C)C)C2)n2nc(C3CC3)nc2c1C#N
Nakaseomyces glabratus [8]
  MIC: 0.063 µg/mL (≈ 0.163 µM)
Saccharomyces cerevisiae [9]
  MIC: 0.032 µg/mL (≈ 0.0828 µM)
Candida albicans [10]
  MIC: > 4 µg/mL
[3]
  logD: 2.4
Liver microsomes
  Stability: 48%
[5]
  solubility: 57 µg/mL (≈ 147 µM)
Pichia kudriavzevii [11]
  MIC: > 4 µg/mL
Candida tropicalis [12]
  MIC: 1 µg/mL (≈ 2.59 µM)

## CCN(CC)CCNc1c(-c2ccccc2)c(C)c(C#N)c2nc(C(C)(C)C)nn12
Pichia kudriavzevii [1]
  MIC: > 128 µg/mL
Candida albicans [2]
  MIC: > 128 µg/mL
[3]
  logD: 3.3
Candida tropicalis [4]
  MIC: > 128 µg/mL
Liver microsomes
  Stability: 10%
[5]
  solubility: 2 µg/mL (≈ 4.94 µM)
Saccharomyces cerevisiae [6]
  MIC: 0.5 µg/mL (≈ 1.24 µM)
Nakaseomyces glabratus [7]
  MIC: 0.5 µg/mL (≈ 1.24 µM)

## Cc1c(-c2ccccc2)c(N2CC[C@H](N(C)C)C2)n2nc(-c3ccccc3)nc2c1C#N
Pichia kudriavzevii [1]
  MIC: > 128 µg/mL
Candida albicans [2]
  MIC: > 128 µg/mL
Candida tropicalis [4]
  MIC: > 128 µg/mL
Saccharomyces cerevisiae [6]
  MIC: > 128 µg/mL
Nakaseomyces glabratus [7]
  MIC: > 128 µg/mL

## OC(Cn1cncn1)(Cn1cncn1)c1ccc(F)cc1F [FLUCONAZOLE]
Pichia kudriavzevii [1]
  MIC: 16 µg/mL (≈ 52.2 µM)
Candida albicans [2]
  MIC: 0.25 µg/mL (≈ 0.816 µM)
Candida tropicalis [4]
  MIC: 0.25 µg/mL (≈ 0.816 µM)
Liver microsomes
  Stability: 96%
[5]
  solubility: > 2000 µg/mL
Saccharomyces cerevisiae [6]
  MIC: 4 µg/mL (≈ 13.1 µM)
Nakaseomyces glabratus [7]
  MIC: 2 µg/mL (≈ 6.53 µM)

## Cc1c(-c2ccccc2)c(N2CC[C@H](N(C)C)C2)n2cc(C(C)(C)C)nc2c1C#N
Nakaseomyces glabratus [8]
  MIC: 0.25 µg/mL (≈ 0.623 µM)
Saccharomyces cerevisiae [9]
  MIC: 0.125 µg/mL (≈ 0.311 µM)
Candida albicans [10]
  MIC: 4 µg/mL (≈ 9.96 µM)
[3]
  logD: 3
Liver microsomes
  Stability: 16%
[5]
  solubility: 27 µg/mL (≈ 67.2 µM)
Pichia kudriavzevii [11]
  MIC: 4 µg/mL (≈ 9.96 µM)
Candida tropicalis [12]
  MIC: 4 µg/mL (≈ 9.96 µM)

## Cc1nc2c(C#N)c(C)c(-c3ccccc3)c(N3CC[C@H](N(C)C)C3)n2n1
Pichia kudriavzevii [1]
  MIC: > 128 µg/mL
Candida albicans [2]
  MIC: > 128 µg/mL
[3]
  logD: 1.7
Candida tropicalis [4]
  MIC: > 128 µg/mL
Liver microsomes
  Stability: 84%
[5]
  solubility: 376 µg/mL (≈ 1040 µM)
Saccharomyces cerevisiae [6]
  MIC: 8 µg/mL (≈ 22.2 µM)
Nakaseomyces glabratus [7]
  MIC: 2 µg/mL (≈ 5.55 µM)

## Cc1c(-c2ccccc2)c(N2CC[C@H](N(C)C)C2)n2nc(C(C)(C)C)cc2c1C#N
Nakaseomyces glabratus [8]
  MIC: 1 µg/mL (≈ 2.49 µM)
Saccharomyces cerevisiae [9]
  MIC: 1 µg/mL (≈ 2.49 µM)
Candida albicans [10]
  MIC: 4 µg/mL (≈ 9.96 µM)
[3]
  logD: 4.8
Liver microsomes
  Stability: 12%
[5]
  solubility: < 2 µg/mL
Pichia kudriavzevii [11]
  MIC: 4 µg/mL (≈ 9.96 µM)
Candida tropicalis [12]
  MIC: 1 µg/mL (≈ 2.49 µM)

## CCCCc1nc2c(C#N)c(C)c(-c3ccccc3)c(N3CC[C@H](N(C)C)C3)n2n1
Pichia kudriavzevii [1]
  MIC: > 64 µg/mL
Candida albicans [2]
  MIC: > 128 µg/mL
[3]
  logD: 3.2
Candida tropicalis [4]
  MIC: > 64 µg/mL
Liver microsomes
  Stability: 5%
[5]
  solubility: 33 µg/mL (≈ 82 µM)
Saccharomyces cerevisiae [6]
  MIC: 2 µg/mL (≈ 4.97 µM)
Nakaseomyces glabratus [7]
  MIC: 1 µg/mL (≈ 2.48 µM)
